Active and inactive are the calls of the source. No cut-off for these calls is given here.
How the values were obtained:
Rhizopus arrhizus [1] = assay: Antifungal activity against Rhizopus oryzae RHPOR1 assessed as reduction in microbial growth after 24 hrs by broth microdilution method; format: functional
Procedure, shortened: (§1)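 CLSI M38 broth microdilution in RPMI 1640 buffered to pH 7.0 with MOPS. Drugs were diluted in DMSO then medium; final range 0.032-16 mg/L. Conidia or sporangiospores came from 7-day potato dextrose agar cultures; diluted (2×) inocula were 0.9×10^4–4.7×10^4 CFU/mL. Incubation at 35 °C, read at 48 h except Zygomycetes at 24 h. MIC read visually as lowest concentration preventing 100% growth; duplicate.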

Scedosporium apiospermum = assay: Antifungal activity against Scedosporium apiospermum SCAP1 assessed as reduction in microbial growth […] by broth microdilution method; format: functional
Rhizopus arrhizus [2] = assay: Antifungal activity against Rhizopus oryzae RHPOR2 assessed as reduction in microbial growth after 24 hrs by broth microdilution method; format: functional; procedure, shortened: as §1
Fusarium sp. = assay: Antifungal activity against Fusarium sp. assessed as reduction in microbial growth […] by broth microdilution method; format: functional
Mucor circinelloides = assay: Antifungal activity against Mucor circinelloides MURI1 assessed as reduction in microbial growth after 24 hrs by broth microdilution method; format: functional; procedure, shortened: as §1
Aspergillus fumigatus [3] = assay: Antifungal activity against Aspergillus fumigatus ASFU77 assessed as reduction in microbial growth after 48 hrs by resazurin staining based spectrofluorometric method; format: functional
Procedure, shortened: (§2)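 A. fumigatus conidia counted by microscope and inoculated at 10^4 cells mL⁻¹ in RPMI 1640 with 0.165 M MOPS, 2% glucose and antibiotics. Drugs were dissolved in DMSO (fluconazole in water), then diluted in medium. Plates ran 48 h at 37 °C, then resazurin for 20 h, read by fluorescence at ex 550/em 590 nm. MIC is 80% growth inhibition by linear regression; triplicate, mean±SD.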

[4] = test system: Pichia kudriavzevii (Candida krusei); assay: Antifungal activity against fluconazole-resistant Candida krusei CAKR8 assessed as reduction in microbial growth after 24 hrs by resazurin staining based spectrofluorometric method; settings: CAKR8, 24 h
Candida albicans [5] = assay: Antifungal activity against fluconazole-resistant Candida albicans DSY735 over expression of CDR1/CDR2 assessed as reduction in microbial growth after 24 hrs by resazurin staining based spectrofluorometric method; format: functional
Procedure, shortened: (§3)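 Broth microdilution in RPMI 1640 with 0.165 M MOPS, 2% glucose and antibiotics; yeast inoculum at 10³ cells mL⁻¹ final. Compounds were dissolved in DMSO (fluconazole in water) and diluted in medium, then incubated 24 h at 37 °C. Viability was read by resazurin fluorescence (ex 550/em 590 nm) after 4 h. MIC was taken as 50% growth inhibition, by linear regression; triplicate experiments.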

Candida albicans [6] = assay: Antifungal activity against fluconazole-susceptible Candida albicans CAAL93 assessed as reduction in microbial growth after 24 hrs by resazurin staining based spectrofluorometric method; format: functional
Procedure, shortened: (§4)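 Yeasts in RPMI 1640 with 0.165 M MOPS, 2% glucose and antibiotics, final 10³ cells mL⁻¹. Drugs in DMSO (fluconazole in water) were diluted in medium. Plates ran 24 h at 37 °C, then resazurin for 4 h, fluorescence ex 550/em 590 nm. MIC is 50% growth inhibition by linear regression; triplicate, mean±SD.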

Nakaseomyces glabratus = assay: Antifungal activity against fluconazole-sensitive Candida glabrata CAGL2 assessed as reduction in microbial growth after 24 hrs by resazurin staining based spectrofluorometric method; format: functional; procedure, shortened: as §4
Aspergillus fumigatus [7] = assay: Antifungal activity against Aspergillus fumigatus ASFU7 assessed as reduction in microbial growth after 48 hrs by resazurin staining based spectrofluorometric method; format: functional; procedure, shortened: as §2
[8] = test system: Pichia kudriavzevii (Candida krusei); assay: Antifungal activity against fluconazole-resistant Candida krusei CAKR7 assessed as reduction in microbial growth after 24 hrs by resazurin staining based spectrofluorometric method; settings: CAKR7, 24 h
Candida albicans [9] = assay: Antifungal activity against fluconazole-resistant Candida albicans DSY292 harboring Erg1l G464S/R467K/Y132 mutant assessed as reduction in microbial growth after 24 hrs by resazurin staining based spectrofluorometric method; format: functional; procedure, shortened: as §3
Aspergillus fumigatus [10] = assay: Antifungal activity against Aspergillus fumigatus ASFU76 assessed as reduction in microbial growth after 48 hrs by resazurin staining based spectrofluorometric method; format: functional; procedure, shortened: as §2
Candida albicans [11] = assay: Antifungal activity against Candida albicans DSY292 harboring Erg1l G464S/R467K/Y132 mutant infected in Swiss mouse assessed as survival at 15 mg/kg, po after 8 days; format: functional, organism-based; settings: time 8.0 day
Procedure, shortened: (§5)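 Swiss mice (~25 g) immunosuppressed with prednisolone 30 mg/kg s.c. one day before challenge; day 0 i.v. infection with C. albicans blastoconidia (5.10⁶ yeast/mL, 100 µL). Oral dosing 1 h post-infection, once daily for 5 days, 10 mg/kg (CAAL93) or 15 mg/kg (DSY292), vehicle 40% DMSO/25% Tween80/35% olive oil. Mice given 50% grapefruit juice ad libitum. Survival followed 14 days (log-rank Mantel-Cox).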

Candida albicans [12] = assay: Inhibition of sterol biosynthesis in Candida albicans CAAL93 assessed as fecosterol level at 10 ng/ml after 18 hrs by GC-MS analysis relative to control; format: functional; set-up: scale not given: the % may be the effect or the level left
Procedure, shortened: (§6)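 C. albicans CAAL93 blastospores were grown 18 h at 35 °C with stirring in 50 mL Sabouraud broth, with drug added before incubation. Cells were pelleted and saponified in ethanolic KOH at 80 °C for 60 min, and sterols extracted with hexane. Analysis by GC-MS (EI 70 eV, splitless injection at 250 °C, helium carrier); sterols identified by fragmentation pattern.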

Candida albicans [13] = assay: Inhibition of sterol biosynthesis in Candida albicans CAAL93 assessed as zymosterol level at 10 ng/ml after 18 hrs by GC-MS analysis (reference value: 1.6%); format: functional; set-up: scale not given: the % may be the effect or the level left; procedure, shortened: as §6
Candida albicans [14] = assay: Inhibition of sterol biosynthesis in Candida albicans CAAL93 assessed as episterol level at 10 ng/ml after 18 hrs by GC-MS analysis (reference value: 2%); format: functional; set-up: scale not given: the % may be the effect or the level left; procedure, shortened: as §6
Candida albicans [15] = assay: Inhibition of sterol biosynthesis in Candida albicans CAAL93 assessed as 14alpha-methylfecosterol level at 10 ng/ml after 18 hrs by GC-MS analysis relative to control; format: functional; set-up: scale not given: the % may be the effect or the level left; procedure, shortened: as §6
Candida albicans [16] = assay: Inhibition of sterol biosynthesis in Candida albicans CAAL93 assessed as eburicol level at 10 ng/ml after 18 hrs by GC-MS analysis relative to control; format: functional; set-up: scale not given: the % may be the effect or the level left; procedure, shortened: as §6
Candida albicans [17] = assay: Inhibition of sterol biosynthesis in Candida albicans CAAL93 assessed as other sterols level at 10 ng/ml after 18 hrs by GC-MS analysis (Rvb < 1%); format: functional; set-up: scale not given: the % may be the effect or the level left; procedure, shortened: as §6
Candida albicans [18] = assay: Inhibition of sterol biosynthesis in Candida albicans CAAL93 assessed as ergosterol level at 10 ng/ml after 18 hrs by GC-MS analysis (reference value: 89.7%); format: functional; set-up: scale not given: the % may be the effect or the level left; procedure, shortened: as §6
Candida albicans [19] = assay: Inhibition of sterol biosynthesis in Candida albicans CAAL93 assessed as ergostadienol level at 10 ng/ml after 18 hrs by GC-MS analysis (reference value: 1.6%); format: functional; set-up: scale not given: the % may be the effect or the level left; procedure, shortened: as §6
Candida albicans [20] = assay: Antifungal activity against Candida albicans DSY292 harboring Erg1l G464S/R467K/Y132 mutant infected in Swiss mouse assessed as survival at 15 mg/kg, po after 5 days; format: functional, organism-based; settings: time 5.0 day; procedure, shortened: as §5
Candida albicans [21] = assay: Antifungal activity against Candida albicans CAAL93 infected in Swiss mouse assessed as survival at 10 mg/kg, po after 14 days relative to control; format: functional; settings: 336 h, time 14 day; procedure, shortened: as §5
Candida albicans [22] = assay: Inhibition of sterol biosynthesis in Candida albicans CAAL93 assessed as lanosterol level at 10 ng/ml after 18 hrs by GC-MS analysis (reference value: 1.6%); format: functional; set-up: scale not given: the % may be the effect or the level left; procedure, shortened: as §6
Candida albicans [23] = assay: Antifungal activity against Candida albicans CAAL93 infected in Swiss mouse assessed as reduction in kidney fungal burden at 10 mg/kg, po after 14 days; format: functional, organism-based; settings: time 14.0 day

| SMILES | MIC (Rhizopus arrhizus [1]) [µg/mL] | MIC (Scedosporium apiospermum) [µg/mL] | MIC (Rhizopus arrhizus [2]) [µg/mL] | MIC (Fusarium sp.) [µg/mL] | MIC (Mucor circinelloides) [µg/mL] | MIC (Aspergillus fumigatus [3]) [µg/mL] | MIC [4] [µg/mL] | MIC (Aspergillus fumigatus [7]) [µg/mL] | MIC [8] [µg/mL] | other results |
| --- | --- | --- | --- | --- | --- | --- | --- | --- | --- | --- |
| C[C@@H]1[C@H](O)[C@@H](C)/C=C/C=C/C=C/C=C/C=C/C=C/C=C/[C@H](O[C@@H]2O[C@H](C)[C@@H](O)[C@H](N)[C@@H]2O)C[C@@H]2O[C@](O)(C[C@@H](O)C[C@@H](O)[C@H](O)CC[C@@H](O)C[C@@H](O)CC(=O)O[C@H]1C)C[C@H](O)[C@H]2C(=O)O [AMPHOTERICIN B] | 0.19 | > 8 | 0.5 | 12 | 0.19 | – | – | – | – | – |
| C[C@@H](n1ncc2cc(Br)cn2c1=O)[C@](O)(Cn1cncn1)c1ccc(F)cc1F | 4 | 4 | 8 | > 16 | 8 | 6.74 | 0.076 | 6.66 | 0.251 | MIC (Candida albicans [5]): 0.14 µg/mL; MIC (Candida albicans [6]): 0.002 µg/mL; MIC (Nakaseomyces glabratus): 0.014 µg/mL; MIC (Candida albicans [9]): 0.155 µg/mL |
| C[C@@H](n1ncc2cc(-c3ccc(C#N)cc3)cn2c1=O)[C@](O)(Cn1cncn1)c1ccc(F)cc1F | 0.125 | > 16 | 0.25 | 10 | 0.75 | > 100 | 0.101 | > 100 | 0.058 | MIC (Aspergillus fumigatus [10]): > 100 µg/mL |
| C[C@@H](n1ncc2cccn2c1=O)[C@](O)(Cn1cncn1)c1ccc(F)cc1F | 4 | > 16 | 8 | > 16 | 16 | – | 1.15 | – | 0.625 | – |
| CCC(C)n1ncn(-c2ccc(N3CCN(c4ccc(OCC5COC(Cn6cncn6)(c6ccc(Cl)cc6Cl)O5)cc4)CC3)cc2)c1=O (configuration not stated) [ITRACONAZOLE] | 0.19 | 0.5 | 1.12 | > 16 | 0.19 | > 100 | – | 0.5 | – | – |
| CC[C@@H]([C@H](C)O)n1ncn(-c2ccc(N3CCN(c4ccc(OC[C@@H]5CO[C@@](Cn6cncn6)(c6ccc(F)cc6F)C5)cc4)CC3)cc2)c1=O [POSACONAZOLE] | 0.19 | 1.25 | 0.5 | > 8 | 0.19 | – | – | – | – | – |
| C[C@@H](n1ncc2cc(-c3ccc([N+](=O)[O-])cc3)cn2c1=O)[C@](O)(Cn1cncn1)c1ccc(F)cc1F | 0.0625 | > 16 | 0.25 | 12 | 0.25 | – | 0.039 | – | 0.066 | – |
| C[C@@H](n1ncc2cc(-c3ccccc3)cn2c1=O)[C@](O)(Cn1cncn1)c1ccc(F)cc1F | – | – | – | – | – | – | 0.014 | – | 0.013 | – |
| C[C@@H](c1ncncc1F)[C@](O)(Cn1cncn1)c1ccc(F)cc1F [VORICONAZOLE] | – | 0.5 | 8 | 6 | > 8 | – | 0.24 | – | 0.817 | Survival (Candida albicans [11]): inactive |
| OC(Cn1cncn1)(Cn1cncn1)c1ccc(F)cc1F [FLUCONAZOLE] | – | – | – | – | – | – | > 10 | – | > 3 | Activity (Candida albicans [12]): 2.8%; Activity (Candida albicans [13]): 2.8%; Activity (Candida albicans [14]): 8.8%; Activity (Candida albicans [15]): 2%; Activity (Candida albicans [16]): 2.2%; Activity (Candida albicans [17]): 7.3%; Activity (Candida albicans [18]): 57.8%; Activity (Candida albicans [19]): 3.2%; Survival (Candida albicans [20]): inactive; survival at 10 mg/kg (Candida albicans [21]): 100%; Activity (Candida albicans [22]): 13.1%; Activity (Candida albicans [23]): Active |
